LYP act: increases human PTPN22 phosphatase activity; recombinant LYP, DiFMUP fluorescence; 0 = plate median, 100 = signal doubled; activation, % at 2 µM; actives 0.11% (n = 96,000); AID 697;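 active = activation at 2 µM above a set limit, the mean plus 5 SD, cut at about 37% in these data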
LYP inh 2: inhibitors of human LYP (PTPN22) phosphatase; Q9Y2R2; recombinant LYP catalytic domain, DiFMUP fluorescence; inhibition, % at 2 µM; actives 0.21% (n = 96,000); AID 640;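 active = inhibition at 2 µM at or above a set limit, the screen mean plus 3 SD, cut at about 24% in these data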;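 note: 0% = DMSO with enzyme and 100% = enzyme fully blocked by orthovanadate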
PLK1 PBD inh: Plk1 (human) PBD binding inhibition | inhibition, %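 (tested at about 20 µM)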 | Plk1 PBD phosphopeptide binding, fluorescence polarization | P53350 | actives 0.13% (n = 97,000); in the data active = inhibition above about 34%, passing the limit was not always enough
Target sequence (P53350 whole entry, looked up): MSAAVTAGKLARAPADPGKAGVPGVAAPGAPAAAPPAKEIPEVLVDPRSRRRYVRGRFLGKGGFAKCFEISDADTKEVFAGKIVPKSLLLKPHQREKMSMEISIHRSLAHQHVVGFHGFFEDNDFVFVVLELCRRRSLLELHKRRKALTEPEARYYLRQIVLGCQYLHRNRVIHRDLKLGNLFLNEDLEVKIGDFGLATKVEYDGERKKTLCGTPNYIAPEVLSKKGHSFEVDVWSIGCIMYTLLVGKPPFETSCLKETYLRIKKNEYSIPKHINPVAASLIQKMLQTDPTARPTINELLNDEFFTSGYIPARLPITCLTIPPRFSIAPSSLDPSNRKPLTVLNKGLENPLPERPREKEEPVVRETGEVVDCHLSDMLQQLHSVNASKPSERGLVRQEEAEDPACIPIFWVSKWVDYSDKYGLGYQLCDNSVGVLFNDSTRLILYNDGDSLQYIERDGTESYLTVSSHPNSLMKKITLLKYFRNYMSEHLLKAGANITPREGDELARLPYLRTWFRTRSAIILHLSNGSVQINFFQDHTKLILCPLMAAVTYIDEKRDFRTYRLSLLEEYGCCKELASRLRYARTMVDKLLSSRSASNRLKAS
EphB4 ephrin blk: EphB4-ephrin-B2 interaction antagonism | P54760 | EphB4 LBD / TNYL-RAW-Alexa532 peptide, fluorescence polarization | inhibition, % at 7 µM | actives 0.15% (n = 97,000) | AID 720;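 active = inhibition above the screen-wide mean inhibition plus 3 SD, cut at about 15% in these data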;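 note: 0% = DMSO wells and 100% = excess unlabeled TNYL-RAW peptide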
Rev-RRE block: disrupts HIV-1 Rev binding to RRE RNA; P05866; Rev peptide-RRE RNA binding, FRET; inhibition, % at 8 µM; actives 0.79% (n = 97,000); AID 704;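 active = inhibition above the screen-wide mean plus 3 SD, cut at about 35% in these data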;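 note: 0% = median DMSO wells and 100% = median Neomycin B control wells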
Target sequence (P05866 whole entry, looked up): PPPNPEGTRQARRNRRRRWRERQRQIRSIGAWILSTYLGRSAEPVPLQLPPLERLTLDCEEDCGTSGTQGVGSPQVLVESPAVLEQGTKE
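Material: labelled RRE RNA duplex and labelled Rev peptide / Buffer or medium: HEPES pH 7.5 salt buffer with EDTA / Compound dosing: single point, 8 µM final nominal compound concentration / Benchmarks: DMSO low control, neomycin B high control / Timing: 5 min preincubation and 15 min binding, 25 °C / Technique: FRET fluorescence readout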
PLK1 inh: inhibitors of human PLK1 kinase; P53350; recombinant PLK1 kinase, TR-FRET peptide phosphorylation; inhibition, % at 10 µM; actives 0.53% (n = 97,000); AID 619;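 active = inhibition of 50% or more in the single-concentration screen; inactive = inhibition below 50%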;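 note: 0% = DMSO max control and 100% = H-89 dihydrochloride min control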
Active calls of the source: *; x = no result shown; [ ] = dose if it differs, or a comment. Compounds with a hit are over-represented: about 2% of the library has one in this group of screens.

SMILES	LYP act	LYP inh 2	PLK1 PBD inh	EphB4 ephrin blk	Rev-RRE block	PLK1 inh
Cc1cc(/C=C2\SC(=S)N(Cc3ccco3)C2=O)c(C)n1-c1cccnc1	-7.0	10.8	-153.0	-8.6	95.0*[fluorescence artefact?]	-22.0
COc1ccc(CN2C(=O)C(O)(CC(=O)c3ccc4c(c3)OCO4)c3ccccc32)cc1OC (stereo not given)	-7.7	5.3	29.1	2.6	8.6	2.9
CCN1CCc2nc(NC(=O)c3ccc4c(c3)OCCO4)sc2C1	-12.6	15.5	-30.3	0.4	36.4*	-15.5
CCCc1c(C)c2c(C)[nH]nc2oc1=O	-5.0	2.5	20.6	-0.4	5.8	58.1*
Cc1ccc(C(=O)NNC(=O)CSc2nnc3c(n2)[nH]c2ccc(F)cc23)cc1	-27.5	29.6*	-8.0	0.1	-39.3	-11.6
CCOC(=O)c1sc(NC(=O)c2cc3n(n2)C(C(F)(F)F)CC(c2cccs2)N3)c(C(=O)OCC)c1C (stereo not given)	2.1	2.7	-0.2	-4.2	11.9	-2.6
O=C(CSc1nnc2scc(-c3ccccc3)n12)Nc1nsc(-c2ccc(Cl)cc2)n1	-24.2	26.0*	-4.0	2.1	9.9	-9.9
CC(C)c1ccc(C(C(=O)NC(C)(C)C)N(C(=O)CNC(=O)c2ccco2)c2cccnc2)cc1 (stereo not given)	-1.7	3.7	1.3	-12.8	-3.0	-12.7
CCn1c(CSc2nnc(-c3cccnc3)n2-c2ccccc2C)nc2cc(C(=O)O)ccc21	-0.4	4.1	-10.7	29.5*[fluorescence artefact?]	-15.9	37.9
COc1cc(C2C(C#N)=C(N)Oc3c2ccc2ccccc32)ccc1OCC(=O)Nc1ccccc1C (stereo not given)	2.4	1.4	-7.0	7.4	0.7	-9.0
Cc1cc(NC(c2ccc(Cl)cc2)c2ccc3cccnc3c2O)no1 (stereo not given)	-0.4	3.6	12.9	15.8*	8.3	-1.8
O=S(=O)(NC1CCCCC1)c1ccc(S(=O)(=O)N2CCN3CCCC3C2)cc1 (stereo not given)	5.1	-5.8	-16.1	6.7	4.5	-10.1
COc1nc(OCCNC(=O)Nc2ccccc2)nc(N(C)C)n1	6.5	-6.5	11.0	-13.2	1.1	-8.0
CCc1nnc(NC(=O)CSc2nnc(-c3c[nH]c4ccccc34)n2CCOC)s1	-2.5	2.2	21.1	-2.5	4.0	-8.5
Cc1cc(/C=C2\SC(N)=NC2=O)c(C)n1-c1ccccc1	-9.9	12.0	4.7	0.2	13.8	0.0
COc1ccccc1-c1cnnc(N/N=C/c2ccc(-c3cccc(Br)c3)o2)n1	-31.0	31.4*	-0.1	4.3	1.1	-14.2
C=CCn1c(NCCc2ccccc2)nc2c1c(=O)n(C)c(=O)n2C	-11.6	14.3	18.7	15.6*	5.4	-5.0
CC(=O)Oc1ccc2cc(-c3nc4ccccc4n3C)c(=O)oc2c1	3.0	-4.9	-15.0	1.7	8.8	-14.7
Cn1c(NC(=O)c2cccc(C(F)(F)F)c2)cc(=O)n(C)c1=O	12.1	-15.2	-6.7	-1.2	-3.5	3.1
Cc1c(NC(=O)COC(=O)C(c2ccc(Cl)cc2)C(C)C)c(=O)n(-c2ccccc2)n1C (stereo not given)	4.2	-6.8	-10.5	16.9*	2.6	-15.0
CCCCNC(=O)c1onc(CSc2cccc(Cl)c2)c1C(=O)O	-18.2	20.8	17.6	-2.0	-1.4	-7.9
CCCc1nnc(NC(=O)CNc2ccc(F)cc2)s1	-3.0	0.2	-18.1	16.0*	8.2	14.1
CN1CCn2c1nc(N1CCOCC1)nc2=O	-33.3	30.8*	6.8	-1.9	3.1	2.2
Cc1nnc(NC(=O)c2cccc(S(=O)(=O)N3CCc4ccccc43)c2)s1	-1.0	-0.3	-18.9	0.0	-1.8	-14.3
Cc1ccc(-c2noc(C3CCN(C(=O)Nc4ccc(C#N)cc4)CC3)n2)o1	8.7	-10.8	-1.1	5.0	9.9	8.7
SMILES	LYP act	LYP inh 2	PLK1 PBD inh	EphB4 ephrin blk	Rev-RRE block	PLK1 inh
CCCCn1nnnc1NCc1cc(OC)c(OC)cc1OC	4.1	-6.4	-5.8	0.2	6.9	-13.3
CC(C)NC(=O)C(=O)NC1CCCCCC1	4.3	-2.1	1.9	-0.8	-4.1	1.4
Brc1ccc2[nH]ncc2c1	2.8	-7.2	-6.2	-6.6	1.0	50.7*
O=c1[nH]c(Nc2ccccc2)cc2ccccc12	-4.8	2.9	9.2	0.0	61.3*	-7.9
COc1cc2cc(C(c3nnnn3C3CCCC3)N3CCCCCC3)c(=O)[nH]c2cc1OC (stereo not given)	-1.3	-0.4	-15.6	-0.4	57.8*	-15.6
CCOC(=O)CSc1nc(N2CCOCC2)c2c(c1C#N)CC(C)(C)N(C)C2	12.8	-15.5	-6.8	-5.8	1.0	-0.1
COC(=O)CSc1cc(C(F)(F)F)nc(-c2ccccn2)n1	4.0	-1.3	-15.3	-14.7	-2.4	-13.7
O=S(=O)(NC1CC1)c1ccc(S(=O)(=O)N2CCN3CCCC3C2)cc1 (stereo not given)	-11.3	10.0	-0.3	3.1	4.7	52.8*
CC1CCN(C(=O)c2ccc3c(c2NCCO)C(=O)c2ccccc2C3=O)CC1	12.0	-15.1	-38.0	3.7	-30.5	3.5
COc1ccc2[nH]c3nc(SCC(=O)NNC(=O)c4ccc(OC)c(OC)c4)nnc3c2c1	-11.9	14.1	-17.4	5.0	2.6	-0.6
O=C(CC1SC(N2CCCCC2)=NC1=O)Nc1cccc(C(=O)O)c1 (stereo not given)	3.0	-4.4	-15.4	-4.9	0.9	-8.6
CCOC(=O)C1=C(C)NC(C)=C(C(=O)OCC)C1C(=O)OCC(=O)c1ccc2c(c1)OCCO2	0.5	-2.6	0.7	3.9	10.1	-3.8
Cc1[nH]nc2c1C1(CCC(c3ccccc3)CC1)C(C#N)=C(N)O2 (stereo not given)	4.5	-5.2	-34.9	4.2	11.0	59.7*
CCOC(=O)c1c2ccc(OCC(=O)N/N=C/c3ccc(C)cc3)cc2n2ccccc12	-21.7	24.2*	1.1	-1.3	10.8	-22.7
Cc1cccc(NC(=O)CCN2C(=O)C3C4C=CC(C4)C3C2=O)c1 (stereo not given)	0.8	0.8	-3.4	5.9	4.9	-5.2
Cc1ccc(C2C(C#N)=C(N)Oc3c2sc2ccccc32)o1 (stereo not given)	-7.2	5.4	-121.7	-11.2	94.2*[fluorescence artefact?]	-2.9
Cc1cc(C)c2c(=O)[nH]c(SCC(=O)Nc3ccccc3)nc2n1	-5.7	5.0	4.8	-0.4	4.5	52.3*
CC(C)COC(=O)C(N)C(C(=O)OCC(C)C)c1ccccc1 (stereo not given)	-6.1	8.7	13.3	-5.3	-1.8	-6.8
CCCc1nnc(NC(=O)CCCC(=O)O)s1	7.7	-3.1	24.7	-6.0	-0.5	-2.1
COc1ccc(N2CC(C(=O)Nc3ncccc3C)CC2=O)cc1 (stereo not given)	-0.9	-3.4	-5.7	2.6	3.8	-15.7
O=C(Nc1nc2c(s1)CN(Cc1ccccc1)CC2)c1cccc(S(=O)(=O)N2CCc3ccccc32)c1	3.7	-1.9	12.7	-5.8	121.9*[fluorescence artefact?]	-5.9

Compound activity deposited in PubChem by several laboratories.
